# Experimental data from PMC6287672 (International Journal for Parasitology: Drugs and Drug …, 2018).
# What was measured:
# Test in all cases: two-electrode voltage clamp, Xenopus oocytes
# Assay type in all cases: cell-based
# Hco-UNC-49BC [1] = target: T1, Hco-UNC-49BC (Haemonchus contortus, UniProt D6BK80, D83N)
# T1 sequence (D6BK80 22-496 D83N): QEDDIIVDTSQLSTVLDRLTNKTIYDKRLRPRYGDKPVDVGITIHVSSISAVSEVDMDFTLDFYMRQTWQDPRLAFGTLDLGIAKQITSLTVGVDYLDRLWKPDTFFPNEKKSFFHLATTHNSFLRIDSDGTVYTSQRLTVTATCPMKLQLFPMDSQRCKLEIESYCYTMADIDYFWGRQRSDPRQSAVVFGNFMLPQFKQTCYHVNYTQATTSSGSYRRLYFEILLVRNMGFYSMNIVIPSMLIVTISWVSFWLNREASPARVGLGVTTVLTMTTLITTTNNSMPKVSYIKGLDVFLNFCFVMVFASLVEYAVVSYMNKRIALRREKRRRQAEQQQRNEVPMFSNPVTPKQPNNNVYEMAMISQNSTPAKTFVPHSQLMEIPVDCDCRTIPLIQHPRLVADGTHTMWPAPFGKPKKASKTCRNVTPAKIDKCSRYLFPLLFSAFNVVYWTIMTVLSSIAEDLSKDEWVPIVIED
# T1 sequence (D6BJF3 22-440 partner): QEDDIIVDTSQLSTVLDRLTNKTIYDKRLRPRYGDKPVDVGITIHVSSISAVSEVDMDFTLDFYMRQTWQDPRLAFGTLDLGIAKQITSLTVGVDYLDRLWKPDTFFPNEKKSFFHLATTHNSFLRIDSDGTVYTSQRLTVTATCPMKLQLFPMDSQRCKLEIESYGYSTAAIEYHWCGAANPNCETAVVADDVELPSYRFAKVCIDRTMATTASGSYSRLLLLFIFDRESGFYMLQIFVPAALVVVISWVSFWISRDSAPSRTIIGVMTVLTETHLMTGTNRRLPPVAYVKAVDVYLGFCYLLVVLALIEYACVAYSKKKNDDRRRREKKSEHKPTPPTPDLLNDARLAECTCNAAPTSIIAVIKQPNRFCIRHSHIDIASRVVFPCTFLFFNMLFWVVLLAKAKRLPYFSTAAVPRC
# In short: (§1)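 Oocytes from X. laevis, collagenase-treated in OR-2 (pH 7.5) for 2 h, were co-injected with wild-type or mutant hco-unc-49b cRNA plus wild-type hco-unc-49c cRNA and kept 48 h at 20ᵒC in supplemented ND96. Cells were clamped at −60 mV and GABA in ND96 was perfused, with 1–2 min ND96 washes between doses. Currents were normalised to each oocyte's maximal GABA response and fitted with a variable-slope Hill equation (≥5 oocytes, two batches).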
# Hco-UNC-49BC [2] = target: T2, Hco-UNC-49BC (Haemonchus contortus, UniProt D6BK80, E131A)
# T2 sequence (D6BK80 22-496 E131A): T1 sequence (D6BK80 22-496 D83N)
# T2 sequence (D6BJF3 22-440 partner): T1 sequence (D6BJF3 22-440 partner)
# In short: as §1
# Hco-UNC-49BC [3] = target: T3, Hco-UNC-49BC (Haemonchus contortus, UniProt D6BK80, H137K)
# T3 sequence (D6BK80 22-496 H137K): T1 sequence (D6BK80 22-496 D83N)
# T3 sequence (D6BJF3 22-440 partner): T1 sequence (D6BJF3 22-440 partner)
# In short: as §1
# Hco-UNC-49BC [4] = target: T4, Hco-UNC-49BC (Haemonchus contortus, UniProt D6BK80, D83E)
# T4 sequence (D6BK80 22-496 D83E): T1 sequence (D6BK80 22-496 D83N)
# T4 sequence (D6BJF3 22-440 partner): T1 sequence (D6BJF3 22-440 partner)
# In short: as §1
# Hco-UNC-49BC [5] = target: T5, Hco-UNC-49BC (Haemonchus contortus, UniProt D6BK80, R241K)
# T5 sequence (D6BK80 22-496 R241K): T1 sequence (D6BK80 22-496 D83N)
# T5 sequence (D6BJF3 22-440 partner): T1 sequence (D6BJF3 22-440 partner)
# In short: as §1
# Hco-UNC-49BC [6] = target: T6, Hco-UNC-49BC (Haemonchus contortus, UniProt D6BK80, D83C)
# T6 sequence (D6BK80 22-496 D83C): T1 sequence (D6BK80 22-496 D83N)
# T6 sequence (D6BJF3 22-440 partner): T1 sequence (D6BJF3 22-440 partner)
# In short: as §1
# Hco-UNC-49BC [7] = target: T7, Hco-UNC-49BC (Haemonchus contortus, UniProt D6BK80, R159A)
# T7 sequence (D6BK80 22-496 R159A): T1 sequence (D6BK80 22-496 D83N)
# T7 sequence (D6BJF3 22-440 partner): T1 sequence (D6BJF3 22-440 partner)
# In short: as §1
# Hco-UNC-49BC [8] = target: T8, Hco-UNC-49BC (Haemonchus contortus, UniProt D6BK80, D83T)
# T8 sequence (D6BK80 22-496 D83T): T1 sequence (D6BK80 22-496 D83N)
# T8 sequence (D6BJF3 22-440 partner): T1 sequence (D6BJF3 22-440 partner)
# In short: as §1
# Hco-UNC-49BC [9] = target: T9, Hco-UNC-49BC (Haemonchus contortus, UniProt D6BK80, H137A)
# T9 sequence (D6BK80 22-496 H137A): T1 sequence (D6BK80 22-496 D83N)
# T9 sequence (D6BJF3 22-440 partner): T1 sequence (D6BJF3 22-440 partner)
# In short: as §1
# Hco-UNC-49BC [10] = target: T10, Hco-UNC-49BC (Haemonchus contortus, UniProt D6BK80)
# T10 sequence (D6BK80 22-496): T1 sequence (D6BK80 22-496 D83N)
# T10 sequence (D6BJF3 22-440 partner): T1 sequence (D6BJF3 22-440 partner)
# In short: as §1
# Hco-UNC-49BC [11] = target: T11, Hco-UNC-49BC (Haemonchus contortus, UniProt D6BK80, R241A)
# T11 sequence (D6BK80 22-496 R241A): T1 sequence (D6BK80 22-496 D83N)
# T11 sequence (D6BJF3 22-440 partner): T1 sequence (D6BJF3 22-440 partner)
# In short: as §1
smiles,measurement,setting,value
NCCCC(=O)O [GABA],EC50,Hco-UNC-49BC [1],342 ± 30 µM
same,EC50,Hco-UNC-49BC [2],219 ± 21 µM
same,EC50,Hco-UNC-49BC [3],4170 ± 745 µM
same,EC50,Hco-UNC-49BC [4],276 ± 37 µM
same,EC50,Hco-UNC-49BC [5],3790 ± 435 µM
same,EC50,Hco-UNC-49BC [6],454 ± 47 µM
same,EC50,Hco-UNC-49BC [7],5470 ± 396 µM
same,EC50,Hco-UNC-49BC [8],520 ± 34 µM
same,EC50,Hco-UNC-49BC [9],2170 ± 173 µM
same,EC50,Hco-UNC-49BC [10],68 ± 17 µM
same,EC50,Hco-UNC-49BC [11],5170 ± 473 µM
